Data from ChEMBL document CHEMBL1122055, “DL-threo-beta-Fluoroaspartate and DL-threo-beta-fluoroasparagine: selective cytotoxic agents for mammalian cells in culture” (J Med Chem, 1982).

How the values were obtained:
H4 [1] = experiment: Tested for its reversal effect on growth of H4 cells at 133 + 50 ug/mL concentrations of L-aspargine and DL-threo-beta-fluoroaspartate; format: functional
Procedure, shortened: (§1)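 Rat hepatoma H4 cells seeded at 1.4×10^4 per 35-mm dish in MEM+. On day 4, fresh MEM+ was added, with treatments including L-aspartate or L-asparagine. Exposure 66 h, then total cell protein per dish measured by Lowry. Results expressed as % of untreated control protein, mean of duplicate dishes.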

H4 [2] = experiment: Tested for its reversal effect on growth of H4 cells at 330 + 40 ug/mL concentrations of L-aspargine and DL-threo-beta-fluoroaspartate; format: functional
Procedure, shortened: (§2)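 H4 hepatoma cells seeded at 8×10^3 per 35-mm dish in F 10+ medium. On day 4, the medium was renewed and treatments started, including L-aspartate or L-asparagine. Incubation 72 h, then Lowry total cell protein per dish. Results reported as % of untreated control, mean of duplicate dishes.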

H4 (Rattus norvegicus) [3] = experiment: Tested for its reversal effect on growth of H4 cells at 133 ug/mL concentrations of L-aspargine and DL-threo-beta-fluoroaspartate
H4 (Rattus norvegicus) [4] = experiment: Tested for its reversal effect on growth of H4 cells at 330 ug/mL concentrations of L-aspargine and DL-threo-beta-fluoroaspartate
7800C1 cell line [5] = experiment: Tested for its cytotoxic effect on the growth of the cell strain 7800C1 (1 x 10e 4 (MEM)) at 50 ug/mL dose; format: functional, Rattus norvegicus
Procedure, shortened: (§3)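 Cells plated in 35-mm dishes at the stated density and medium (F 10+: Ham's F10 + 15% horse serum + 2.5% fetal calf serum; MEM+: Eagle's MEM + 5% horse + 5% fetal calf serum), grown 3 days. All strains then switched to F 10+ before treatment and incubated 4 days. Growth read as total cell protein per dish (Lowry, bovine albumin standard). Single determinations; experiment repeated twice.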

7800C1 cell line [6] = experiment: Tested for its cytotoxic effect on the growth of the cell strain 7800C1 (1 x 10e 4 (MEM)) at 10 ug/mL dose; format: functional, Rattus norvegicus; procedure, shortened: as §3
GH4-C1 [7] = experiment: Tested for its cytotoxic effect on the growth of the cell strain GH4C1 (8 x 10e 4 (F 10+)) at 10 ug/mL dose; format: functional, Rattus norvegicus; procedure, shortened: as §3
GH3 [8] = experiment: Tested for its cytotoxic effect on the growth of the cell strain GH3 (2 x 10e 4 (F 10+)) at 10 ug/mL dose; format: functional, Rattus norvegicus; procedure, shortened: as §3
GH4-C1 [9] = experiment: Tested for its cytotoxic effect on the growth of the cell strain GH4C1 (8 x 10e 4 (F 10+)) at 50 ug/mL dose; format: functional, Rattus norvegicus; procedure, shortened: as §3
H4 [10] = experiment: Tested for its cytotoxic effect on the growth of the cell strain H4 (8 x 10e 3 (MEM)) at 10 ug/mL dose; format: functional; procedure, shortened: as §3
H4 [11] = experiment: Tested for its cytotoxic effect on the growth of the cell strain H4 (8 x 10e 3 (MEM)) at 50 ug/mL dose; format: functional; procedure, shortened: as §3
H4 [12] = experiment: Tested for its reversal effect on growth of H4 cells at 40 ug/mL concentrations of L-aspargine and DL-threo-beta-fluoroaspartate; format: functional; procedure, shortened: as §2
H4 [13] = experiment: Tested for its reversal effect on growth of H4 cells at 50 ug/mL concentrations of L-aspargine and DL-threo-beta-fluoroaspartate; format: functional; procedure, shortened: as §1
MH1C1 [14] = experiment: Tested for its cytotoxic effect on the growth of the cell strain MH1C1 (1 x 10e 4 (F 10+)) at 10 ug/mL dose; format: functional; procedure, shortened: as §3
MH1C1 [15] = experiment: Tested for its cytotoxic effect on the growth of the cell strain MH1C1 (1 x 10e 4 (F 10+)) at 50 ug/mL dose; format: functional; procedure, shortened: as §3
R5 [16] = experiment: Tested for its cytotoxic effect on the growth of the cell strain R5 (1 x 10e 3 (F 10+)) at 10 ug/mL dose; format: functional; procedure, shortened: as §3
R5 [17] = experiment: Tested for its cytotoxic effect on the growth of the cell strain R5 (1 x 10e 3 (F 10+)) at 50 ug/mL dose; format: functional; procedure, shortened: as §3
GH3 [18] = experiment: Tested for its cytotoxic effect on the growth of the cell strain GH3 (2 x 10e 4 (F 10+)) at 50 ug/mL dose; format: functional, Rattus norvegicus; procedure, shortened: as §3

Which results are given for `NC(=O)C(F)[C@H](N)C(=O)O.N[C@@H](CC(=O)O)C(=O)O` (mixture of isomers; form 1)?
Cell protein in untreated control (H4 [1]): 68%; Cell protein in untreated control (H4 [2]): 93%

`NC(=O)C[C@H](N)C(=O)O` [ASPARAGINE] was tested. Which “Cell protein in untreated control” value (H4 (Rattus norvegicus) [3]) did it give?
Its value is 103%.

And the “Cell protein in untreated control” value (H4 (Rattus norvegicus) [4])?
The value was 100%.

Which Cell protein (7800C1 cell line [5]) does the source give for `NC(=O)C(F)C(N)C(=O)O` (racemic) here?
Its Cell protein is 0 ug dish-1.

And the Cell protein (7800C1 cell line [6])?
Its Cell protein is 15 ug dish-1.

And the Cell protein (GH4-C1 [7])?
The Cell protein was 35 ug dish-1.

And the Cell protein (GH3 [8])?
The Cell protein was 36 ug dish-1.

And the Cell protein (GH4-C1 [9])?
The Cell protein was 16 ug dish-1.

What about the Cell protein (H4 [10]) of the same compound?
Its Cell protein is 0 ug dish-1.

What about the Cell protein (H4 [11]) of the same compound?
Its Cell protein is 0 ug dish-1.

What about the “Cell protein in untreated control” value (H4 [12]) of the same compound?
Its value is 17%.

And the “Cell protein in untreated control” value (H4 [13])?
Its value is 0%.

And the Cell protein (MH1C1 [14])?
Its Cell protein is 55 ug dish-1.

And the Cell protein (MH1C1 [15])?
The Cell protein was 31 ug dish-1.

What about the Cell protein (R5 [16]) of the same compound?
The Cell protein was 85 ug dish-1.

What about the Cell protein (R5 [17]) of the same compound?
Its Cell protein is 27 ug dish-1.

What about the Cell protein (GH3 [18]) of the same compound?
Its Cell protein is 14 ug dish-1.

With `NC(=O)C(F)[C@H](N)C(=O)O.NC(=O)C[C@H](N)C(=O)O` (mixture of isomers; form 2) as the compound, how does the “Cell protein in untreated control” value (H4 [1]) read?
The value was 19%.

And the “Cell protein in untreated control” value (H4 [2])?
Its value is 80%.
